Experimental data: ChEMBL document CHEMBL1134760, “Evaluation of amino acid-based linkers in potent macrocyclic inhibitors of farnesyl-protein transferase” (Bioorg Med Chem Lett, 2001)

Columns and labels:
[1] = molecular target: Geranylgeranyl transferase type I (Homo sapiens, UniProt P49354+P53609); assay: In vitro inhibitory activity to reduce the human geranylgeranyl transferase type I (GGPTase-1)-catalyzed incorporation of 3H GGPP (100 nM) into K-Ras-derived peptide; type: functional
[2] = molecular target: Protein farnesyltransferase (Rattus norvegicus, UniProt Q02293+Q04631); assay: In vitro ability to displace radiolabeled FTI from farnesyltransferase in cultured Ha-ras transformed RAT1 cells; type: cell-based
Procedure, shortened: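 Competitive binding in v-Ha-ras transformed RAT1 cells seeded at 200,000 cells/well and cultured 16 h. [125I]-labelled FTI radiotracer diluted to 1 nM in culture medium with test FTI is added to the monolayers. Incubation 4 h at 37 °C, PBS rinse, trypsinization, gamma counting. Nonspecific binding is taken with 1000-fold excess unlabeled FTI.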

[3] = molecular target: Protein farnesyltransferase (Homo sapiens, UniProt P49354+P49356); assay: In vitro inhibitory activity to reduce the human farnesyltransferase catalyzed incorporation of [3H]FPP into recombinant Ras-CVIM; type: functional
Procedure, shortened: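 Human FPTase, [3H]FPP incorporated into recombinant Ras-CVIM. Enzyme at 1 nM, or 10 pM for some compounds.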

[4] = rat
[5] = Clearance by iv administration in dogs at a dose of 1 mg/kg; details: dog, in vivo

Structure (SMILES)	IC50 [1]	IC50 [2]	IC50 [3]	half-life [4]	clearance [5]
C[C@@H]1NCc2cncn2Cc2ccc(C#N)c(c2)Oc2ccc3cccc(c3c2)NC1=O	4820 nM	248 nM	11 nM	–	–
N#Cc1ccc2cc1Oc1ccc3cccc(c3c1)NC(=O)CN(Cc1ccccc1)Cc1cncn1C2	> 20000 nM	29.6 nM	2.6 nM	–	–
C[C@H]1NCc2cncn2Cc2ccc(C#N)c(c2)Oc2ccc3cccc(c3c2)NC1=O	313 nM	23 nM	1.3 nM	–	–
N#Cc1ccc2cc1Oc1ccc3cccc(c3c1)NC(=O)[C@@H](Cc1ccccc1)NCc1cncn1C2	66 nM	17 nM	0.47 nM	–	–
N#Cc1ccc2cc1Oc1ccc3cccc(c3c1)NC(=O)[C@@H](Cc1ccccc1)N(Cc1ccccc1)Cc1cncn1C2	> 20000 nM	574 nM	50 nM	–	–
N#Cc1ccc2cc1Oc1ccc3cccc(c3c1)C(=O)NCCNC(=O)Cc1cncn1C2	250 nM	409 nM	2.5 nM	–	–
C[C@@H]1C(=O)Nc2cccc3ccc(cc23)Oc2cc(ccc2C#N)Cn2cncc2CN1Cc1ccccc1	> 20000 nM	240 nM	18 nM	–	–
CN1CC(=O)Nc2cccc3ccc(cc23)Oc2cc(ccc2C#N)Cn2cncc2C1	2070 nM	196 nM	5.7 nM	–	–
C[C@@H]1C(=O)N(C)c2cccc3ccc(cc23)Oc2cc(ccc2C#N)Cn2cncc2CN1C	6760 nM	15 nM	–	–	–
CC[C@H]1NCc2cncn2Cc2ccc(C#N)c(c2)Oc2ccc3cccc(c3c2)NC1=O	469 nM	410 nM	1.2 nM	–	–
CN1C(=O)CNC(=O)Cc2cncn2Cc2ccc(C#N)c(c2)Oc2ccc3cccc1c3c2	1090 nM	65 nM	6.6 nM	–	–
N#Cc1ccc2cc1Oc1ccc3cccc(c3c1)N1CCN(CC1=O)Cc1cncn1C2	–	–	–	1 h	5.1 mL/min/kg
N#Cc1ccc2cc1Oc1ccc3cccc(c3c1)NC(=O)[C@@H](Cc1ccccc1)NC(=O)Cc1cncn1C2	29 nM	310 nM	3.5 nM	–	–
N#Cc1ccc2cc1Oc1ccc3cccc(c3c1)NC(=O)[C@@H](Cc1cccnc1)NCc1cncn1C2	147 nM	1310 nM	1.8 nM	–	–
N#Cc1ccc2cc1Oc1ccc3cccc(c3c1)NC(=O)[C@@H](Cc1cccs1)NCc1cncn1C2	72 nM	43 nM	2.1 nM	–	–
N#Cc1ccc2cc1Oc1ccc3cccc(c3c1)NC(=O)CNCc1cncn1C2	675 nM	37 nM	4.3 nM	–	–
N#Cc1ccc2cc1Oc1ccc3cccc(c3c1)C(=O)NCCCNCc1cncn1C2	890 nM	99 nM	2.3 nM	–	–
CN1CC(=O)N(C)c2cccc3ccc(cc23)Oc2cc(ccc2C#N)Cn2cncc2C1	12800 nM	13 nM	8.4 nM	–	–
C[C@H]1NC(=O)Cc2cncn2Cc2ccc(C#N)c(c2)Oc2ccc3cccc(c3c2)NC1=O	50 nM	258 nM	3.3 nM	–	–
CN1C(=O)CNCc2cncn2Cc2ccc(C#N)c(c2)Oc2ccc3cccc1c3c2	6720 nM	55 nM	15 nM	–	–
N#Cc1ccc2cc1Oc1ccc3cccc(c3c1)NC(=O)CNC(=O)Cc1cncn1C2	150 nM	67 nM	3.8 nM	–	–
CN1Cc2cncn2Cc2ccc(C#N)c(c2)Oc2ccc3cccc(c3c2)NC(=O)[C@H]1Cc1ccccc1	350 nM	184 nM	2.7 nM	–	–
C[C@H]1NCc2cncn2Cc2ccc(C#N)c(c2)Oc2ccc3cccc(c3c2)N(C)C1=O	3160 nM	17 nM	16 nM	–	–
N#Cc1ccc2cc1Oc1ccc3cccc(c3c1)C(=O)NCCNCc1cncn1C2	77 nM	7.1 nM	4.5 nM	–	–
C[C@@H]1C(=O)Nc2cccc3ccc(cc23)Oc2cc(ccc2C#N)Cn2cncc2CN1C	1220 nM	> 100 nM	7 nM	–	–
